Measurements: the RNAGym collection of RNA variant scans (doi:10.1126/science.aae0568)
Variants at the floor of the assay were thinned out.

B1: tRNA (parent)
chain: GUUCCGUUGGCGUAAUGGUAACGCGUCUCCCUCCUAAGGAGAAGACUGCGGGUUCGAGUCCCGUACGGAACG

Variants of: B1
Test: yeast fitness relative to wild type (ratio to wild type); higher = fitter; tRNA-Arg(CCU), competitive growth, 37 C, YPD
Method in brief: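 Gene amplicons from the start population and from each of six end populations were read by 100-nucleotide paired-end sequencing. Those end populations came from pooled Saccharomyces cerevisiae strains carrying tRNA-Arg(CCU) gene variants at the native locus, competed in YPD at 37°C for 24 hours. Fitness relative to wild type was worked out from changes in genotype frequencies. Genotypes needed ≥ 100 starting reads, and estimates < 0.5 were set to 0.5.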
For GUUCCGUCGGCGUAAUGGUAACGCGUCUCCCUCCUAAGGAGAAGACUGAGUGUUCGAGGCCAGUACGGAACG, the yeast fitness was ≤ 0.5. With GUUCCGUUGGCGUAAUGGUAAUGCGUCUCCGUCCUAAGGAGAAGACUGCGGGUUCGAGUGCCGUACGGAACG the yeast fitness was ≤ 0.5. In the case of GUUCCCUUGGCGUAAAGGUAACGCGUCUCACUCCUAAGGAGAAGACUGCGGGUUCGAGUCCCGUACGGUACG, the yeast fitness is reported as ≤ 0.5. With GUUCCGUUGGCGUAAUGGUAACGCGUCUCGCUCCUAAGGAGAAGACUGCGGGUUCGAGUCCCCUACGGAACG the yeast fitness was ≤ 0.5. For GUUCCGUUGGCGUAAUGGUAACGCGUCUCCCUCCUAAGGAGAAAACUGUGGGUUCGAGUCCCGUACGGAACG, the yeast fitness was 1.04. In the case of GUUCCGCUGGCGUAAUGGUAACGCGUCUCCCUCCUAAGGAGAAGACUGGGGGUUCGAGUCCCGUACGGCACG, the yeast fitness is reported as 0.58. Variant GUUCCGUUGGCGUAAUGGUAACGCGUCUCCCUCCAAAGGAGAAGACUGCGGGUUCGAGUCCCGUACGGACCG has a yeast fitness of 0.769. For GUUCCGUUGGCCUAAUGGUAACCCGUCUCCCUCCUAAGGAGAAGACUGCGGGUUCGAGUCCCGUACGGAACG, the yeast fitness was 0.588. For GUUCCGUUGGCGUAAUGGUAACGUGGCUCCCUCCUAAGGAGAAGACUGCGGGUUCGAGUCGCGUACGGAACG, the yeast fitness was ≤ 0.5. With GUUCCGUUGGCGUAAUGGUAAUGCAUCUCCCUUCUAAGGAGCAGACUGCGGGUUCGAGUCCCGUACGGAACG the yeast fitness was ≤ 0.5. GUUCUGUUGGCGUAAUGGUAACGCGUCUCCCUCCUAUGGAGAAGACUGCGGGUUCGAGUCCCGUACGGAACG showed a yeast fitness of 0.732. Work on GUUCCGUUGGCGUAAUGGUAACGCGUUUCCCUCCUAAGGAGAAGACUACGGGUUCGAGUCCCGUACGGAUCG yielded a yeast fitness of 0.775. In the case of GUUCCGUUGGGGUAAUGGUAACGCGUCUCCCUCCUAAGGAGAACACUGCGGGUUCGCGUUCCGUACGGAACG, the yeast fitness is reported as 0.518. With GUUCCGUUGGCGUCAUGGUAACGCGUAUCCAUCCUAAGGAGAAGACUGCGGGUUCGAGUCCCAUACGGAACG the yeast fitness was ≤ 0.5. For GUUCCGUUGGCGCAAUGGUAACGCGUCUCCCUCCUAAGGAGAGGACUGCGGCUUCGAGUCCCGUACGGAACG, the yeast fitness was ≤ 0.5. For GUUCCGUUGGCGUAAUGGUGACGCGUCUCCCUCCUAAGGAGAAGACUGCGGGUUCGAGUCCCGUUCGGCACG, the yeast fitness was ≤ 0.5. Variant GUUCCGUUGGCGUAAUGGUAUCGCGUCGCCCUCCUAAGGAGAAGACUGCGGGUUCGAGGCCCGUACGGAACG has a yeast fitness of 0.609. GUUCCGUUGGCGUAAUGGGAACGCGUCUCCCUCCUCAGGAGAAGACUGCGGGUUCGAGUCCCGUACGGAACG showed a yeast fitness of 0.529. For GUUCUGUUGGUGUAAUAGUAACGCGUCUCCGUCCUAAGGAGAAGACUGCGGGUUCGAGUCCCGUACGAAACG, the yeast fitness was ≤ 0.5. With GUUUGGUUGGCGUAACGGUAACGGGUCUCCCUCCUAAGGAGCAGACUGCGGGUUCGAAUCCCGUACGGAACG the yeast fitness was 0.571. Work on GUUCCAUUGGCGUAAUGGUAACGUGUCUCCCUCCUAAGGAGAAGACCGCGGGUUCGAGUCCCGUACGGAACG yielded a yeast fitness of 0.751. With GUUCCGUUGGCGUAAUGGGAACGCGUCUCCCUCCUAAGGAGAAGACUGCGGGUUCGAAUCCCGUAUGGAACG the yeast fitness was 0.857. In the case of GUUCCGUUGGCGUAAUGGUAACGCGUCUCCCUCCUAAGGAGAAGAUUGCGGGUUUGAGUCGCGUACGGAACG, the yeast fitness is reported as ≤ 0.5. Variant GUUCCGUUGGCGUAAUGGUAACGCGUCUCCCUCCUAAGAAGAACACUGCGGGUUCGAGUCCCGUACGGAACG has a yeast fitness of 0.816. GUUCCGUUGGCGUAAUGGUAACGCGACUCCCUCCCAAGGAGAAGUCUGCGGGUUCGAGUCCCGUACGGAACG gave a yeast fitness of 0.746. GUUCCCUUGGCGUAAUGGUAACGCGUCUCCCUCCUAAGGAGAAGCCUGCGGGUUCGAAUCCCGUACGGAACG gave a yeast fitness of 0.587. For GUUCCGUUGGCGUAAUGGUAACGCGUCUGCCUCCUAAGGAGAAGACUGCGGGUUCCAGUCACGUACGGAACG, the yeast fitness was 0.512. GUUCCGUUGGCGUCAUGGUAACGCCUCUCCCUCCUAAGGAGAAGACUACGGGUUCGAGUCCCGUACGGUACG gave a yeast fitness of 0.553. In the case of GUUCAGUCGGCGUAAUGGUAGCGCGUCUCCCUCCUAAGGAGAAGCCGGCGGGUUCCAGUCCCGUACGGAACG, the yeast fitness is reported as ≤ 0.5. For GUUCCGUUGGCGUAAUGGUAACGCGUCUCCCACCUAAGGAGCAGACUGCGGGUUCGGGUCCCGUACGGACCG, the yeast fitness was ≤ 0.5. For GUUCCGUUGGCGUAAUGGUAACGCGUGUCCCUCCUAAGGAGAAGACUGGGGGUUCGAGUCCCGUACGGAACG, the yeast fitness was 0.621. With GUUCCGUUGGCGUAAUGGUAACGCGUCUCCCUCCUAAGGAAAAGACCGCGGGAUCGAGUCCCGUACGGAACG the yeast fitness was ≤ 0.5. GUGCCGUUGGCGUAAUGGUAACGCGUCUCCCUCCUAAGGAGAAGACUGUGGGUUCGAAUCCCAUACGGAACG gave a yeast fitness of 0.584. In the case of GUUCCGUUGACGUAAUGGUAACGCGUCUCCCUCCUAACGAGAAGACUGCGGGUUCGGGUCCCGUACGGAACG, the yeast fitness is reported as ≤ 0.5. For GUUCCGUUGGCGUAAUGGUAACGUGUCUCCCUCGUAAGGAGAAGACUGCGGGUUCGUGUCGCGUACGGAACG, the yeast fitness was ≤ 0.5. In the case of GUUCCGUUGGCGUCAUGAUAACGCGUCUCCCUCCUAAGGAGGAAACUGCGGGUUCGAGUCCCGUAGGGAACG, the yeast fitness is reported as ≤ 0.5. For GUUCCAUUGGCGAGAUGGUAACGCGUCUCCCUCCUAAGGAGUAGACUGCGGGUUCGAGUCCCGUACGGAACG, the yeast fitness was ≤ 0.5.
